In publication PMC6072465 (MedChemComm, 2017):

Legend:
[1] = test system: caspase-3 in HCT116 cells; test: Caspase-3 activity with fluorogenic substrate DEVD-AMC, HCT116 cells; format: cell-based, human; settings: compared with betulinic acid
[2] = test system: HCT116 (human colon carcinoma) cancer cells; test: Oxygen consumption, Seahorse XF-96 Analyzer; format: cell-based; settings: incubation for 24 hours
How it was run: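 HCT116 cells grown in DMEM with 10% heat-inactivated FCS and penicillin/streptomycin at 37 °C, 5% CO2. About 15 000 cells/well adhered overnight, then were exposed to test compounds for 24 h. Cells were washed and held 1 h at 37 °C without CO2 in unbuffered DMEM (5 mM glucose, 2 mM glutamine, pH 7.4). Basal OCR was read, then sequential oligomycin, CCCP, and rotenone/antimycin A. Rates normalized to total well protein.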

[3] = test system: caspase-3 in TET21N cells; test: Caspase-3 activity with fluorogenic substrate DEVD-AMC, TET21N cells; format: cell-based, human; settings: compared with betulinic acid
HCT116 cells = test: Cytochrome c release from mitochondria to cytosol; format: cell-based, human; settings: concentration 3.5 μM

SMILES: C=C(C)[C@@H]1CC[C@]2(C(=O)OCCOCCOCC[P+](c3ccccc3)(c3ccccc3)c3ccccc3)CC[C@]3(C)[C@H](CC[C@@H]4[C@@]5(C)CC[C@H](O)C(C)(C)[C@@H]5CC[C@]43C)[C@@H]12.[Br-] [compound 9, 9′-(Triphenylphosphonio-3′,6′-dioxaoctan-1′-yl)-3β-hydroxylup-20(29)-en-28-oate bromide]
- activation of caspase-3 [1]: considerably surpassed betulinic acid in the caspase-3 activation
- effect on mitochondrial respiration (oxygen consumption) [2]: suppressed respiration in a concentration-dependent manner
- activation of caspase-3 [3]: considerably surpassed betulinic acid in the caspase-3 activation

SMILES: C=C(C)[C@@H]1CC[C@]2(C(=O)O)CC[C@]3(C)[C@H](CC[C@@H]4[C@@]5(C)CC[C@H](O)C(C)(C)[C@@H]5CC[C@]43C)[C@@H]12 [BA, betulinic acid, reference compound]
- effect on mitochondrial respiration (oxygen consumption) [2]: ineffective
- release of cytochrome c from the mitochondria to the cytosol (HCT116 cells): failed to trigger the release of cytochrome c

SMILES: C=C(C)[C@@H]1CC[C@]2(C(=O)OCCOCCOCC[P+](c3ccccc3)(c3ccccc3)c3ccccc3)CC[C@]3(C)[C@H](CC[C@@H]4[C@@]5(C)CC[C@H](OC(C)=O)C(C)(C)[C@@H]5CC[C@]43C)[C@@H]12.[Br-] [compound 7, 8′-(Triphenylphosphonio-3′,6′-dioxaoctan-1′-yl)-3β-acetoxylup-20(29)-en-28-oate bromide]
- effect on mitochondrial respiration (oxygen consumption) [2]: suppressed respiration in a concentration-dependent manner
